Assay results pooled from the literature.
Lines come from different studies, so protocols differ.
Target: Microtubule-associated serine/threonine-protein kinase 1 (MAST1, Homo sapiens, UniProt Q9Y2H9)

Compound	test	setting	remaining binding [%]
COc1ccc2cc(OCC3(C(=O)O)CN(C(=O)c4ccc(F)cc4)C3)ccc2c1	cell-free assay, competition with immobilised ligand	1 µM	100
COc1cnc(Nc2cccc(S(N)(=O)=O)c2)nc1N1CCN(c2ccccc2)CC1	binding, competition with immobilised ligand	1 µM	69
O=C(c1ccc(Nc2ncc(Cl)c(-c3cc4ccccc4s3)n2)cc1)N1CCC(N2CCCC2)CC1	binding, competition with immobilised ligand	1 µM	52
CN(C)c1nccc(-c2cnn3ncccc23)n1	binding	1 µM	76
CC(=O)C1=C(C)N(c2cccc(C(F)(F)F)c2)C(=O)N[C@@H]1c1ccc(C#N)nc1	cell-free assay, competition with immobilised ligand	1 µM	96.9
O=C(NCCCN1CCOCC1)c1ccc(Nc2ncc(Cl)c(-c3ccc(Cl)s3)n2)cc1	binding, competition with immobilised ligand	1 µM	63
C[C@@H](c1ccc(-n2cnc3c(N)ncnc32)cc1)N1CCc2nn(C)c(Cc3ccccc3)c2C1=O	binding, competition with immobilised ligand	0.1 µM	40
CN(C)c1ncc(F)c(-c2cnn3ncccc23)n1	binding	1 µM	96
CCC(=O)N[C@@H]1CC[C@H](C(=O)N(C)c2ccc(-c3nc4ccccc4o3)cc2)C1	cell-free assay, competition with immobilised ligand	1 µM	94
COc1ccnn2ncc(-c3ccnc(N(C)C)n3)c12	binding	1 µM	99
FC(F)(F)Oc1cccc(-c2cnc3ccc(-c4ccncc4)nn23)c1	cell-free assay, competition with immobilised ligand	5 µM	51
C=CC(=O)N1CCC(C(=O)NCC(=O)N2CCN(c3nc(-c4cnc(N)nc4C(F)F)nc(N4CCOCC4)n3)CC2)CC1	binding, competition with immobilised ligand	1 µM	100
CCN1CCN(Cc2ccc(C(=O)Nc3ccc(C)c(Oc4ccc5c(c4)CC(=O)N5)c3)cc2C(F)(F)F)CC1	binding, competition with immobilised ligand	1 µM	100
CCCOc1ccc([C@@H]2[C@@H](C(=O)O)[C@H](c3ccc4c(c3)OCO4)CN2CC(=O)Nc2c(CC)cccc2CC)cc1	cell-free assay, competition with immobilised ligand	1 µM	100
O=C(Nc1c[nH]nc1C(=O)NC1CCNCC1)c1cc(F)cc(F)c1	binding, competition with immobilised ligand	1 µM	100
N[C@H]1CCN(c2nccc(-c3cnn4ncccc34)n2)C1	binding	1 µM	100
O=C(c1ccc(Nc2nccc(-c3cc4ccccc4s3)n2)cc1)N1CCC(N2CCCC2)CC1	binding, competition with immobilised ligand	1 µM	53
F[C@@H]1CCN(c2nccc(-c3cnn4ncccc34)n2)C1	binding	1 µM	100
CN([C@@H]1CCc2c(CC(=O)O)c3ccccc3n2C1)S(=O)(=O)c1ccc(F)cc1	cell-free assay, competition with immobilised ligand	1 µM	100
C[C@H]1CCN(c2nccc(-c3cnn4ncccc34)n2)C1	binding	1 µM	82
CS(=O)(=O)N1CCCC(NC(=O)[C@H](CCC2CCCCC2)NC(=O)c2ccc(CNc3ncnc4c3nnn4-c3ccccc3)cc2)C1 (stereo partly drawn)	cell-free assay, competition with immobilised ligand	0.1 µM	100
